Series [1] is described as follows: Half life in rat at 3 mg/kg, iv. In kind it is ADME, organism-based. The arrangement: dose 3 mg/kg, route intravenous. Conditions: in vivo.
Series [2] can be described thus: Modulation of gamma secretase in CHO-2B7 cells assessed as reduction in amyloid beta 42 level after 5 hrs by MSD ELISA. The class given is cell-based. The settings on record: Cricetulus griseus, CHO-2B7, 5 h.
Series [3] in a line: Volume of distribution in rat at 3 mg/kg, iv. The arrangement: dose 3 mg/kg, route intravenous. The class given is ADME, organism-based. The settings on record: in vivo.
The nature of series [4]: Cmax in rat at 10 mg/kg, po. In kind it is ADME, organism-based. The arrangement: dose 10 mg/kg, route oral. Conditions: in vivo.
A short description of series [5]: Oral bioavailability in rat at 10 mg/kg. The class given is ADME, organism-based. Conditions: in vivo.
The nature of series [6]: Clearance in rat at 3 mg/kg, iv. The arrangement: dose 3 mg/kg, route intravenous. In kind it is ADME, organism-based. Conditions: in vivo.
Series [7] in a line: (§1) Metabolic stability in human liver microsomes assessed as compound remaining at 1 uM at 60 mins by LC/MS/MS analysis in absence of NADPH. The class given is ADME, Microsome. Conditions: liver microsomes, read-out: Stability. Put shortly:
(§2)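 Human liver microsomes were run without NADPH as a qualitative read of susceptibility to enzymatic hydrolysis. The read-out was percent parent remaining at 60 min.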
A general note: Microsomes from liver hold many membrane-bound enzymes, among them those of drug oxidation.

Series [8] in a line: Ratio of drug uptake in brain to plasma in rat at 10 mg/kg, po at 6 hrs. In kind it is ADME, organism-based. The arrangement: dose 10 mg/kg, route oral. Conditions: brain and plasma, read-out: BPR.
In series [9] the test system is Liver microsomes. The series is described as follows: Metabolic stability in human liver microsomes at 1 uM after 60 mins by LC/MS/MS analysis. Conditions: 1 h.
Series [10] in a line: Plasma concentration in CD1 mouse at 1 mg/kg, iv at 2 hrs. The arrangement: dose 1 mg/kg, route intravenous. The class given is ADME, organism-based. In a few lines:
(§3)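 Screen of CNS penetration: CD-1 mice were dosed IV and plasma and brain concentrations were measured. Brain-to-plasma ratio was calculated, mostly at 6 h post dose, with one compound sampled at 2 h.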

Series [11] can be described thus: Ratio of drug uptake in brain to plasma in CD1 mouse at 1 mg/kg, iv at 2 hrs. On the set-up: dose 1 mg/kg, route intravenous. Conditions: brain and plasma, read-out: BPR. The class given is ADME, organism-based. In a few lines:
as §3

A short description of series [12]: Drug uptake in CD1 mouse brain at 1 mg/kg, iv at 2 hrs. In kind it is ADME, organism-based. The arrangement: dose 1 mg/kg, route intravenous. The settings on record: read-out: Drug uptake. In a few lines: as §3
Series [13] has as its system Liver microsomes. The series is described as §1. The class given is ADME, Microsome. The settings on record: microsomes, 1 h, 1 µM. In a few lines: as §2
Series [14] in a line: Modulation of gamma secretase in CHO-2B7 cells assessed as reduction in amyloid beta 40 level after 5 hrs by MSD ELISA. In kind it is cell-based. The settings on record: Cricetulus griseus, CHO-2B7, 5 h.

A value given as a limit tells only on which side of the number the result lay.

The term half-life denotes how long it takes for the measured level to halve. Usually IC50 stands for the concentration needed to halve the response being measured. The Vd is a proportionality between amount in the body and measured concentration, not a real space. High values mean wide distribution into tissue, low ones little distribution into tissue. By Cmax is commonly meant the highest concentration seen after dosing. What is called bioavailability is dose-corrected exposure relative to a reference, in per cent. By clearance is commonly meant the volume of plasma or blood freed of the substance per unit of time. As to `C[C@@H]1C[C@H]([C@H](O)C(C)(C)O)O[C@H]2[C@H]1[C@@]1(C)CC[C@@]34C[C@@]35CC[C@H](O[C@H]3CN([C@H]6CCNC6=O)CCO3)C(C)(C)[C@@H]5CC[C@H]4[C@]1(C)[C@H]2O`, in series [1], the half-life was 5 h. For the same compound, the concentration for half-maximal inhibition (IC50) in series [2] was at least 20 µM. The compound also registered a Vd in series [3] of 3.1 L/kg. The compound also showed a Cmax in [4] of 2.2 µM. The bioavailability in [5] is over 100%. The compound also had a clearance in series [6] of 0.58 L/h/kg. For the same compound, the remaining at 1 h, 1 µM in series [7] was 85%. Moreover, the Kp at 6 h in series [8] worked out at 0.09.
In the case of `CC(C)[C@@H](OC(=O)N1CCC1)[C@H]1C[C@@H](C)[C@H]2[C@H](O1)[C@H](O)[C@@]1(C)[C@@H]3CC[C@H]4C(C)(C)[C@@H](O[C@H]5CNCCO5)CC[C@@]45C[C@@]35CC[C@]21C`, the values for the Stability result in the series with Liver microsomes [9] and with Liver microsomes [13] were “Stable” and 123%, respectively. The concentration at 2 h worked out at 0.326 µM in [10] and 0.03 µM in series [12]. For the same compound, the Kp at 2 h in series [11] is 0.09. The results for the IC50 in series [2] and in [14] were 0.26 µM and 7.9 µM, respectively.

The values are drawn from ChEMBL document CHEMBL2203235, “Optimization of a natural product-based class of γ-secretase modulators” (J Med Chem, 2012).
